ChEMBL document CHEMBL5357066, “Development of Novel Membrane Disrupting Lipoguanidine Compounds Sensitizing Gram-Negative Bacteria to Antibiotics” (ACS Med Chem Lett, 2024)
Values after ≈ are worked out from the molar mass of the structure shown.

Columns and labels:
Acinetobacter baumannii [1] = experiment: Antibacterial activity against Acinetobacter baumannii AYE assessed as bacterial growth inhibition incubated for overnight by microbroth dilution method; format: functional
In short: (§1)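 Broth microdilution in Tryptic Soy Broth. DMSO stocks were diluted in TSB as 2-fold series. Overnight TSB cultures were back-diluted to OD 0.01 and mixed 1:1 with compound. Incubation was overnight at 37 °C. MIC was the lowest concentration without visible growth (<0.1 OD600). DMSO vehicle was checked at equivalent concentrations.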

Acinetobacter baumannii [2] = experiment: Synergistic antibacterial activity against Acinetobacter baumannii ATCC 17978 assessed as bacterial growth inhibition incubated for overnight in presence of PBMN by microbroth dilution method relative to control; format: functional
In short: (§2)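 Adapted broth microdilution in TSB. The test compound was in a 2-fold dilution series, with PMBN added at a fixed 30 µg/mL. Bacteria at OD 0.02 were added, and plates were incubated overnight at 37 °C. Growth/no growth was read as for the MIC (<0.1 OD600).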

Escherichia coli [3] = experiment: Synergistic antibacterial activity against Escherichia coli NCTC 12923 assessed as fold change in rifampicin MIC at <=0.25 times MIC incubated for overnight by microbroth dilution checkerboard assay relative to rifampicin alone; format: functional
In short: (§3)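 Checkerboard microdilution under MIC conditions (TSB, overnight, 37 °C). Two-fold series of each agent were combined on one plate before bacteria were added, and single-agent MICs were measured on the same plate. FIC = sum of combination MIC/alone MIC for each agent, taken from the most synergistic well. Three independent repeats, mean ± SD. ≤0.5 was taken as strong synergy and 0.5–<1 as weak.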

Klebsiella pneumoniae [4] = experiment: Antibacterial activity against ESBL Klebsiella pneumoniae NCTC 13368 assessed as bacterial growth inhibition incubated for overnight by microbroth dilution method
Escherichia coli [5] = experiment: Synergistic antibacterial activity against Escherichia coli NCTC 12923 assessed as rifampicin MIC at <=0.25 times MIC incubated for overnight by microbroth dilution checkerboard assay; format: functional; in short: as §3
Acinetobacter baumannii [6] = experiment: Synergistic antibacterial activity against Acinetobacter baumannii ATCC 17978 assessed as fold change in rifampicin MIC at <=0.25 times MIC incubated for overnight by microbroth dilution checkerboard assay relative to rifampicin alone; format: functional; in short: as §3
Klebsiella pneumoniae [7] = experiment: Antibacterial activity against Klebsiella pneumoniae M6 assessed as bacterial growth inhibition incubated for overnight by microbroth dilution method
Escherichia coli [8] = experiment: Antibacterial activity against Escherichia coli NCTC 12923 assessed as bacterial growth inhibition incubated for overnight by microbroth dilution method; format: functional; in short: as §1
Acinetobacter baumannii [9] = experiment: Synergistic antibacterial activity against Acinetobacter baumannii ATCC 17978 assessed as rifampicin MIC at <=0.25 times MIC incubated for overnight by microbroth dilution checkerboard assay; format: functional; in short: as §3
Klebsiella pneumoniae [10] = experiment: Synergistic antibacterial activity against Klebsiella pneumoniae NCTC 13368 assessed as bacterial growth inhibition incubated for overnight in presence of PBMN by microbroth dilution method relative to control; format: functional; in short: as §2
Acinetobacter baumannii [11] = experiment: Synergistic antibacterial activity against Acinetobacter baumannii AYE assessed as rifampicin MIC at <=0.25 times MIC incubated for overnight by microbroth dilution checkerboard assay; format: functional; in short: as §3
Staphylococcus aureus [12] = experiment: Antibacterial activity against methicillin resistant Staphylococcus aureus USA 300 assessed as bacterial growth inhibition incubated for overnight by microbroth dilution method; format: functional
In short: (§4)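 Microbroth dilution in Tryptic Soy Broth. DMSO stocks were diluted in TSB as 2-fold series. Overnight TSB cultures were back-diluted to OD 0.01 and mixed 1:1 with compound. Incubation was overnight at 37 °C. MIC is the lowest concentration with no visible growth (<0.1 OD600). DMSO at equivalent concentrations was checked.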

Pseudomonas aeruginosa [13] = experiment: Synergistic antibacterial activity against Pseudomonas aeruginosa NCTC 13437 assessed as bacterial growth inhibition incubated for overnight in presence of PBMN by microbroth dilution method relative to control; format: functional; in short: as §2
Pseudomonas aeruginosa [14] = experiment: Synergistic antibacterial activity against Pseudomonas aeruginosa PAO1 assessed as rifampicin MIC at <=0.25 times MIC incubated for overnight by microbroth dilution checkerboard assay; format: functional
In short: (§5)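 Checkerboard microdilution in Tryptic Soy Broth, run like the MIC assay. Overnight TSB cultures were back-diluted to OD 0.01 and added 1:1 to the combined two-fold series of both agents, then incubated overnight at 37 °C. Growth/no-growth was called at <0.1 OD600. MICs alone were read on the same plates. FIC index came from the most synergistic well; three independent repeats, mean ± SD.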

Staphylococcus aureus [15] = experiment: Antibacterial activity against methicillin sensitive Staphylococcus aureus ATCC 9144 assessed as bacterial growth inhibition incubated for overnight by microbroth dilution method; format: functional; in short: as §4
Enterococcus faecium = experiment: Antibacterial activity against vancomycin resistant Enterococcus faecium NCTC 12204 assessed as bacterial growth inhibition incubated for overnight by microbroth dilution method; format: functional; in short: as §4
Pseudomonas aeruginosa [16] = experiment: Synergistic antibacterial activity against Pseudomonas aeruginosa NCTC 13437 assessed as rifampicin MIC at <=0.25 times MIC incubated for overnight by microbroth dilution checkerboard assay; format: functional; in short: as §5
Klebsiella pneumoniae [17] = experiment: Synergistic antibacterial activity against […] Klebsiella pneumoniae M6 assessed as rifampicin MIC at <=0.25 times MIC incubated for overnight by microbroth dilution checkerboard assay; format: functional
In short: (§6)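 Checkerboard run under the MIC conditions (TSB, overnight, 37 °C). Antibiotic and lipoguanidine 2-fold series were combined on one plate before bacteria were added. Growth/no-growth was scored as for the MIC (<0.1 OD600). Single-agent MICs were measured on the same plates. Three independent repeats were done.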

Pseudomonas aeruginosa [18] = experiment: Synergistic antibacterial activity against Pseudomonas aeruginosa PAO1 assessed as bacterial growth inhibition incubated for overnight in presence of […] by microbroth dilution method relative to control; format: functional
In short: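 Fixed-concentration combination MIC in TSB. The first agent was set in a two-fold dilution series (100 µL/well), then 50 µL/well of the second agent at a fixed concentration was added; PMBN was fixed at 30 µg/mL. Bacteria at OD 0.02 (50 µL) went into 150 µL of compounds, overnight at 37 °C. MIC was the lowest concentration without visible growth (<0.1 OD600).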

Enterococcus faecalis [19] = experiment: Antibacterial activity against vancomycin sensitive Enterococcus faecalis NCTC 775 assessed as bacterial growth inhibition incubated for overnight by microbroth dilution method
Staphylococcus aureus [20] = experiment: Antibacterial activity against methicillin sensitive Staphylococcus aureus 1199B assessed as bacterial growth inhibition incubated for overnight by microbroth dilution method; format: functional; in short: as §4
Acinetobacter baumannii [21] = experiment: Synergistic antibacterial activity against Acinetobacter baumannii AYE assessed as fold change in rifampicin MIC at <=0.25 times MIC incubated for overnight by microbroth dilution checkerboard assay relative to rifampicin alone; format: functional; in short: as §3
Acinetobacter baumannii [22] = experiment: Synergistic antibacterial activity against Acinetobacter baumannii AYE assessed as bacterial growth inhibition incubated for overnight in presence of PBMN by microbroth dilution method relative to control; format: functional; in short: as §2
Klebsiella pneumoniae [23] = experiment: Synergistic antibacterial activity against Klebsiella pneumoniae NCTC 13368 assessed as rifampicin MIC at <=0.25 times MIC incubated for overnight by microbroth dilution checkerboard assay; format: functional; in short: as §3
Staphylococcus aureus [24] = experiment: Antibacterial activity against methicillin resistant Staphylococcus aureus NCTC 13616 assessed as bacterial growth inhibition incubated for overnight by microbroth dilution method; format: functional; in short: as §4
Enterococcus faecalis [25] = experiment: Antibacterial activity against vancomycin resistant Enterococcus faecalis NCTC 12201 assessed as bacterial growth inhibition incubated for overnight by microbroth dilution method; format: functional; in short: as §4
Klebsiella pneumoniae [26] = experiment: Synergistic antibacterial activity against Klebsiella pneumoniae NCTC 13368 assessed as fold change in rifampicin MIC at <=0.25 times MIC incubated for overnight by microbroth dilution checkerboard assay relative to rifampicin alone; format: functional; in short: as §6
Pseudomonas aeruginosa [27] = experiment: Synergistic antibacterial activity against Pseudomonas aeruginosa NCTC 13437 assessed as fold change in rifampicin MIC at <=0.25 times MIC incubated for overnight by microbroth dilution checkerboard assay relative to rifampicin alone; format: functional; in short: as §5
Pseudomonas aeruginosa [28] = experiment: Antibacterial activity against Pseudomonas aeruginosa PAO1 assessed as bacterial growth inhibition incubated for overnight by microbroth dilution method; format: functional; in short: as §1
Escherichia coli [29] = experiment: Synergistic antibacterial activity against Escherichia coli NCTC 12923 assessed as bacterial growth inhibition incubated for overnight in presence of PBMN by microbroth dilution method relative to control; format: functional; in short: as §2
Pseudomonas aeruginosa [30] = experiment: Synergistic antibacterial activity against Pseudomonas aeruginosa PAO1 assessed as fold change in rifampicin MIC at <=0.25 times MIC incubated for overnight by microbroth dilution checkerboard assay relative to rifampicin alone; format: functional; in short: as §5
Pseudomonas aeruginosa [31] = experiment: Antibacterial activity against Pseudomonas aeruginosa NCTC 13437 assessed as bacterial growth inhibition incubated for overnight by microbroth dilution method; format: functional; in short: as §1
Klebsiella pneumoniae [32] = experiment: Synergistic antibacterial activity against Klebsiella pneumoniae M6 assessed as bacterial growth inhibition incubated for overnight in presence of PBMN by microbroth dilution method relative to control; format: functional; in short: as §2
Acinetobacter baumannii [33] = experiment: Antibacterial activity against Acinetobacter baumannii ATCC 17978 assessed as bacterial growth inhibition incubated for overnight by microbroth dilution method; format: functional; in short: as §1

For `CCCCCCCCCCCCCCCCCCNC(=N)NCCCCN`, which MIC (Acinetobacter baumannii [1]) is on record?
The MIC was 128 µg/mL (≈ 334 µM).

What about the “inhibition (INH)” value (Acinetobacter baumannii [2]) of the same molecule?
The value was under 20%.

What about the “fold change (FC)” value (Escherichia coli [3]) of the same molecule?
The value was 0.

What about the MIC (Klebsiella pneumoniae [4]) of the same molecule?
Its MIC is over 128 µg/mL.

And the MIC (Escherichia coli [5])?
The MIC was 4 µg/mL.

And the “fold change (FC)” value (Acinetobacter baumannii [6])?
The value was “>=4”.

And the MIC (Klebsiella pneumoniae [7])?
Its MIC is over 128 µg/mL.

And the MIC (Escherichia coli [8])?
The MIC was over 128 µg/mL.

And the MIC (Acinetobacter baumannii [9])?
The MIC was at most 0.125 µg/mL.

And the “inhibition (INH)” value (Klebsiella pneumoniae [10])?
The value was under 20%.

What about the MIC (Acinetobacter baumannii [11]) of the same molecule?
Its MIC is 2 µg/mL.

What about the MIC (Staphylococcus aureus [12]) of the same molecule?
Its MIC is 2 µg/mL (≈ 5.23 µM).

And the “inhibition (INH)” value (Pseudomonas aeruginosa [13])?
Its value is under 20%.

What about the MIC (Pseudomonas aeruginosa [14]) of the same molecule?
The MIC was 16 µg/mL.

And the MIC (Staphylococcus aureus [15])?
Its MIC is 8 µg/mL (≈ 20.9 µM).

What about the MIC (Enterococcus faecium) of the same molecule?
The MIC was 2 µg/mL (≈ 5.23 µM).

And the MIC (Pseudomonas aeruginosa [16])?
The MIC was 32 µg/mL.

What about the MIC (Klebsiella pneumoniae [17]) of the same molecule?
Its MIC is 16 µg/mL.

And the “inhibition (INH)” value (Pseudomonas aeruginosa [18])?
The value was under 20%.

And the MIC (Enterococcus faecalis [19])?
The MIC was 2 µg/mL (≈ 5.23 µM).

And the MIC (Staphylococcus aureus [20])?
The MIC was 4 µg/mL (≈ 10.5 µM).

And the “fold change (FC)” value (Acinetobacter baumannii [21])?
Its value is “>=4”.

And the “inhibition (INH)” value (Acinetobacter baumannii [22])?
Its value is under 20%.

What about the MIC (Klebsiella pneumoniae [23]) of the same molecule?
Its MIC is 16 µg/mL.

And the MIC (Staphylococcus aureus [24])?
Its MIC is 4 µg/mL (≈ 10.5 µM).

And the MIC (Enterococcus faecalis [25])?
Its MIC is 2 µg/mL (≈ 5.23 µM).

What about the “fold change (FC)” value (Klebsiella pneumoniae [26]) of the same molecule?
Its value is 0.

And the “fold change (FC)” value (Pseudomonas aeruginosa [27])?
The value was 0.

What about the MIC (Pseudomonas aeruginosa [28]) of the same molecule?
Its MIC is over 128 µg/mL.

And the “inhibition (INH)” value (Escherichia coli [29])?
Its value is under 20%.

And the “fold change (FC)” value (Pseudomonas aeruginosa [30])?
Its value is 0.

What about the MIC (Pseudomonas aeruginosa [31]) of the same molecule?
Its MIC is over 128 µg/mL.

And the “inhibition (INH)” value (Klebsiella pneumoniae [32])?
Its value is under 20%.

What about the MIC (Acinetobacter baumannii [33]) of the same molecule?
Its MIC is 16 µg/mL (≈ 41.8 µM).
